According to PMC4136711 (Journal of Medicinal Chemistry, 2014):

What was measured:
[1] = biological target: T1, SETD8 (Homo sapiens, UniProt Q9NQR1); format: binding
T1 sequence (Q9NQR1 257-378 limits assumed): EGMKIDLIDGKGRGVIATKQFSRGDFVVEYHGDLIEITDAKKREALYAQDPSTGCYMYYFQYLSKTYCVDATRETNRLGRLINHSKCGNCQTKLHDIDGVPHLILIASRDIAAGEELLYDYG

[2] = biological target: PRC2 complex (Homo sapiens, UniProt Q15910); assay: Selectivity assay; format: biochemical; conditions: read-out: estimated IC50 PRC2
Outline: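 Tritium-labelled methyl transfer from 3H-SAM to peptide substrate, with substrates near their Km values for the enzyme. Test compound ranged from 100 nM to 100 μM. Reactions were quenched with 7.5 M guanidine hydrochloride, diluted in 20 mM Tris pH 8.0, and captured on FlashPlates for 1 h before counting CPM. The no-compound signal defined 100% activity and the no-enzyme signal defined 0%.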

[3] = biological target: L3MBTL1 (Homo sapiens, UniProt Q9Y468); conditions: methyllysine reader protein
Chain of L3MBTL1 (Q9Y468 whole entry, species assumed): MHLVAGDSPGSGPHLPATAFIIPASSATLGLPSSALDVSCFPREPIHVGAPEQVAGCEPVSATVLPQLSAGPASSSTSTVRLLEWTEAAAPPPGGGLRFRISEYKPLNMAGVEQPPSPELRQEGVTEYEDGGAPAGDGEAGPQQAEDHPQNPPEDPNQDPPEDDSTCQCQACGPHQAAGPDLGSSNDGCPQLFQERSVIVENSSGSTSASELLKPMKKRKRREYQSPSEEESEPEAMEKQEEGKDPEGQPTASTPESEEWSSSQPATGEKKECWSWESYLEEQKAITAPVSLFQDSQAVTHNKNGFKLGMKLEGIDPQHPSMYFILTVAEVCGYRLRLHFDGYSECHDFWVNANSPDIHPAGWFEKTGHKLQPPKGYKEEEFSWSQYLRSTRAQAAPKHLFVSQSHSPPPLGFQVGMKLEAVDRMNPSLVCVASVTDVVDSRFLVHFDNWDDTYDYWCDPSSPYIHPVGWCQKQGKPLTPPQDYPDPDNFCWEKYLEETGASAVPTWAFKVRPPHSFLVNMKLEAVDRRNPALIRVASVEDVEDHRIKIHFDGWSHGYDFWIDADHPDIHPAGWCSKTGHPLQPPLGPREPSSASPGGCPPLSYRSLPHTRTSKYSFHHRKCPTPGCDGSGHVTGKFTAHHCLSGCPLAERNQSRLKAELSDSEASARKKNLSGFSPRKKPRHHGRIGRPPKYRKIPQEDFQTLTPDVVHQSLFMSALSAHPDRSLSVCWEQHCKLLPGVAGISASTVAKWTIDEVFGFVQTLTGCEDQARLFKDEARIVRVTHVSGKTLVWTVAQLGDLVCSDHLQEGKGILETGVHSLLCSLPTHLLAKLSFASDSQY

Chain of PRC2 complex (Q15910 whole entry): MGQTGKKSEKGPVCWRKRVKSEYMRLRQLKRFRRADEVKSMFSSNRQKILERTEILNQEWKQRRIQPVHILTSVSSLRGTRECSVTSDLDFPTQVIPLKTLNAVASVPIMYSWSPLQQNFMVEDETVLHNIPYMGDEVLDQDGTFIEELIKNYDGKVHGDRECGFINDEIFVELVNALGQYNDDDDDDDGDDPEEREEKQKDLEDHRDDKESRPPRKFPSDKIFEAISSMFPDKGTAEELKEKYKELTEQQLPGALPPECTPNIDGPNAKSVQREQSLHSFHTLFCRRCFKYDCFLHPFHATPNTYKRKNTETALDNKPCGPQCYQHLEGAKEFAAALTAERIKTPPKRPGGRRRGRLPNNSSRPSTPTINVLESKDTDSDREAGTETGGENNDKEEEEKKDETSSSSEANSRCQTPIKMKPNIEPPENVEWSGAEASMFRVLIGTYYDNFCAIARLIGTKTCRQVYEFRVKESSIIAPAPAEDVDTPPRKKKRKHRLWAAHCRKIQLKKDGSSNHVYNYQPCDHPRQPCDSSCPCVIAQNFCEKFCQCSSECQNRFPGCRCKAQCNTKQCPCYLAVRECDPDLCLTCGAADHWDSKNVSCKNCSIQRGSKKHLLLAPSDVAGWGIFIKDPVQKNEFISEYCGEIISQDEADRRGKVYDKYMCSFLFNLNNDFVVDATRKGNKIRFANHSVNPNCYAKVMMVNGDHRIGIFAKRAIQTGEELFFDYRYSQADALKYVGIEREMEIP
Chain of PRC2 complex (O75530 whole entry partner): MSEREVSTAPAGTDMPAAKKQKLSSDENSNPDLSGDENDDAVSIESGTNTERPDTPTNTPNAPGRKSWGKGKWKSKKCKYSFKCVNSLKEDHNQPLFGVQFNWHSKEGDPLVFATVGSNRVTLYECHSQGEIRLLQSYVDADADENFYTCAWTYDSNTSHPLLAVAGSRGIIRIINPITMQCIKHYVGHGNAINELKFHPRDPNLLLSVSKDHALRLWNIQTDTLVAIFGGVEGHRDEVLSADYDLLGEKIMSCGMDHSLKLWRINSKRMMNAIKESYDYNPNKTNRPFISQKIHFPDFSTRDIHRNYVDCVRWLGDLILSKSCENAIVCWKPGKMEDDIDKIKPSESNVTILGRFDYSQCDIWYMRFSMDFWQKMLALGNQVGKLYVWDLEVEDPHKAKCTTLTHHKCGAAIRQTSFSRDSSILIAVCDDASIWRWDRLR
Chain of PRC2 complex (Q15022 whole entry partner): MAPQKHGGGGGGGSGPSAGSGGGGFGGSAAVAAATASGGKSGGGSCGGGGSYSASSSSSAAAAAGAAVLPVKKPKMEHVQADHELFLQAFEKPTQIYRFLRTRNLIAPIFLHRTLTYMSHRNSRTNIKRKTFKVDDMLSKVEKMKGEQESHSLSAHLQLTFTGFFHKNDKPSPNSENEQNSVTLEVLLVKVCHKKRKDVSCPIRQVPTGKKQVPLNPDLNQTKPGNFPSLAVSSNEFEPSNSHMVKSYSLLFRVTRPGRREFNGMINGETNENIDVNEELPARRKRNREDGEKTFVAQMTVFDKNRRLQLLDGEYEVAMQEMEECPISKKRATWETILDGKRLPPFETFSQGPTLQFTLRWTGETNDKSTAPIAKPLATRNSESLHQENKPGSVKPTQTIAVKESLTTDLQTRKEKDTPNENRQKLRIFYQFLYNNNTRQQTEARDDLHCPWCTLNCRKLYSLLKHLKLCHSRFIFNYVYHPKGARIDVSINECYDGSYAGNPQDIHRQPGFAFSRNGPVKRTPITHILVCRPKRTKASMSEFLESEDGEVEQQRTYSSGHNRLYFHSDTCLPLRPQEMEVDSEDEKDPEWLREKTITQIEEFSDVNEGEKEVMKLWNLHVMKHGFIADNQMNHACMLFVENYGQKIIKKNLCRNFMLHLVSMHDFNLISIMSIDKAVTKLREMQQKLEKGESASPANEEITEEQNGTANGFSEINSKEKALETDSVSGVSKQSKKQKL

| Displacement of FITC-labeled H4K20me peptide (FP), in words [1] | potency estimated from few doses [2] [µM] | Activity for L3MBTL1 [3] | Compound |
| --- | --- | --- | --- |
| did not displace the peptide | – | – | COc1cc2nc(N3CCCC3)nc(N(C)CCCCCN3CCCC3)c2cc1OC [Compound 14, 6,7-Dimethoxy-N-methyl-2-(pyrrolidin-1-yl)-N-(5-(pyrrolidin-1-yl)pentyl)quinazolin-4-amine] |
| – | > 50 | no appreciable activity | COc1cc2nc(N3CCCC3)nc(NCCCCCN3CCCC3)c2cc1OC [Compound 1, 6,7-Dimethoxy-2-(pyrrolidin-1-yl)-N-(5-(pyrrolidin-1-yl)pentyl)quinazolin-4-amine] |
